In ChEMBL document CHEMBL1158601, “Discovery of a novel series of CXCR3 antagonists” (Bioorg Med Chem Lett, 2010) one finds Activity, microsomal CLint and solubility data, which are given here for 38 compounds.

Active and inactive are the calls of the source. The calls are words filed in the database; no cut-off is given here.

Data set [1] deals with T1, C-X-C chemokine receptor type 5 (Homo sapiens) (UniProt P32302).
T1 sequence (whole entry): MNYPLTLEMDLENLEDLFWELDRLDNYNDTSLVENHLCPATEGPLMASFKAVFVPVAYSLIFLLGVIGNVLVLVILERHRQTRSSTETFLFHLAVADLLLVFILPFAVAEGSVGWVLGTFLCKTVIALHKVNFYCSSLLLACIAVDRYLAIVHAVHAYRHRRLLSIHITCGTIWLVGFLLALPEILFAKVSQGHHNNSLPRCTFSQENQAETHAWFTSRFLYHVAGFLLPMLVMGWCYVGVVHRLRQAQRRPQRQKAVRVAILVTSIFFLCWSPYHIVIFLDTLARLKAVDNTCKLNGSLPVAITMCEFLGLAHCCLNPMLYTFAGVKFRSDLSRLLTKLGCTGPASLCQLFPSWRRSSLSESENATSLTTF
Nature of the data set: Antagonist activity at human CXCR5 expressed in mouse L1.2 cells assessed as inhibition of CXCL13-induced chemotaxis up to 10 uM after 4 hrs. The data set is classed as functional, cell-based. In short, it runs like this:
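Counter-screen chemotaxis: CXCR5-overexpressing L1.2 cells stimulated with CXCL13, test compounds up to 10 µM.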

A short description of data set [2]: Intrinsic clearance in human liver microsomes assessed per mg of protein. The data set is classed as ADME, Microsome. In short, it runs like this: (§1)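 Intrinsic clearance from stability in human and rat liver microsomes, expressed as µL/min/mg protein.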
Data set [3] in a line: Aqueous solubility at pH 7.4. It counts as physicochemical. The note with it: buffer. In short, it runs like this: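 Aqueous solubility measured at pH 7.4.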
Data set [4] can be described thus: Intrinsic clearance in rat liver microsomes assessed per mg of protein. It counts as ADME, Microsome. In short, it runs like this: as §1
In general terms: Liver microsomes are vesicles of endoplasmic reticulum, rich in cytochrome P450 enzymes.

Take `O=C(NCC1CC1)c1ccc(CN(Cc2ccccn2)S(=O)(=O)c2ccc(Cl)cc2)cc1`: in data set [1], the result was inactive. The microsomal CLint in data set [2] came out at 265 µL/min/mg; in data set [4], 538 µL/min/mg. In addition, the solubility in data set [3] is less than 10 µM.

As to `COc1cccc(CN(Cc2ccc(-c3nnn[nH]3)cc2)S(=O)(=O)c2ccc(Cl)cc2)c1`, in data set [1], the result was inactive. Also, in data set [3], the solubility is more than 100 µM.

Consider `O=C(NCC1CC1)c1ccc(CN(Cc2ccccc2F)S(=O)(=O)c2ccc(Cl)cc2)cc1`, for which, in data set [1], the result was inactive. Moreover, the solubility in data set [3] is less than 10 µM.

Turning to `O=C(NCCc1cccc([N+](=O)[O-])c1)c1ccc(CN(Cc2ccccc2)S(=O)(=O)c2ccc(Cl)cc2)cc1`, the result in data set [1] was inactive. The compound also had a solubility in data set [3] of less than 10 µM.

`O=C(NC[C@@H]1CCCO1)c1ccc(CN(Cc2ccccc2)S(=O)(=O)c2ccc(Cl)cc2)cc1`: in data set [1], the outcome was inactive. The values for the microsomal CLint in data set [2] and in data set [4] were 490 µL/min/mg and 1700 µL/min/mg, respectively. This compound returned a solubility in data set [3] of less than 10 µM.

Consider `O=C(O)c1ccc(CN(Cc2ccccc2F)S(=O)(=O)c2ccc(Cl)cc2)cc1F`, for which, in data set [1], the result was inactive. The microsomal CLint in data set [4] is less than 10 µL/min/mg.

Turning to `O=S(=O)(c1ccc(Cl)cc1)N(Cc1ccc(Cl)cc1)Cc1ccc(-c2nnn[nH]2)cc1`, in data set [1], the outcome was inactive. The compound further came in with a solubility in data set [3] of more than 100 µM.

Turning to `O=S(=O)(c1ccc(Cl)cc1)N(CCc1cc2ccccc2cn1)Cc1ccc(-c2nnn[nH]2)cc1`, the result in data set [1] was inactive. Besides, in data set [3], the solubility is more than 100 µM.

For `O=C(O)c1ccc(CN(Cc2ccccn2)S(=O)(=O)c2ccc(Cl)cc2)cc1F`, in data set [1], the outcome was inactive.

As for `COc1ccc(S(=O)(=O)N(Cc2ccc(C(=O)NCC3CC3)cc2)Cc2cccnc2)cc1`, in data set [1], the result was inactive. The solubility in data set [3] is less than 10 µM.

`O=S(=O)(c1ccc(Cl)cc1)N(Cc1ccc(-c2nnn[nH]2)cc1)Cc1ccccc1F`: the result in data set [1] was inactive. In addition, the solubility in data set [3] was more than 100 µM.

For the compound `O=S(=O)(c1ccc(Cl)cc1)N(Cc1ccc(-c2nnc(O)o2)cc1)Cc1ccccn1`, in data set [1], the outcome was inactive.

As for `N#Cc1ccc(S(=O)(=O)N(Cc2ccc(C(=O)NC3(c4ccccc4)CC3)cc2)Cc2ccccn2)cc1`, in data set [1], the result was inactive. In addition, the microsomal CLint in data set [2] was found to be 435 µL/min/mg; in data set [4], 474 µL/min/mg. This compound had a solubility in data set [3] of less than 10 µM.

On to `O=C(NCC1CC1)c1ccc(CN(Cc2cccc(Cl)c2)S(=O)(=O)c2ccc(Cl)cc2)cc1`, for which the outcome in data set [1] was inactive. Also, the solubility in data set [3] was less than 10 µM.

Regarding `N#Cc1ccc(S(=O)(=O)N(Cc2ccc(-c3nnn[nH]3)cc2)Cc2ccccc2F)cc1`, in data set [1], the result was inactive. The solubility in data set [3] is more than 100 µM. Besides, the microsomal CLint in data set [4] was found to be 67 µL/min/mg.

Take `O=C(NCC1CC1)c1ccc(CN(Cc2ccccc2)S(=O)(=O)c2ccc(Cl)cc2)cc1`: the outcome in data set [1] was inactive. Also, the solubility in data set [3] was less than 10 µM.

Consider `CCOc1ccc(S(=O)(=O)N(Cc2ccc(-c3nnn[nH]3)cc2)Cc2ccccn2)cc1`, for which the result in data set [1] was inactive. The solubility in data set [3] is more than 100 µM.

Take `COc1ccc(S(=O)(=O)N(Cc2ccccc2)Cc2ccc(C(=O)NCc3ccccc3)cc2)cc1`: the outcome in data set [1] was inactive. The same compound came in with a solubility in data set [3] of less than 10 µM.

`N#Cc1ccc(S(=O)(=O)N(Cc2ccc(C(=O)O)c(F)c2)Cc2ccccn2)cc1`: in data set [1], the outcome was inactive.

In the case of `O=C(NC1(c2ccccc2)CC1)c1ccc(CN(Cc2ccccn2)S(=O)(=O)c2ccc(Cl)cc2)cc1`, in data set [1], the result was inactive. Further, the microsomal CLint amounted to 257 µL/min/mg in data set [2] and 1260 µL/min/mg in data set [4]. The compound also showed a solubility in data set [3] of less than 10 µM.

As to `CCOc1ccc(S(=O)(=O)N(Cc2ccccc2)Cc2ccc(C(=O)NCC3CC3)cc2)cc1`, the outcome in data set [1] was inactive. Further, in data set [3], the solubility was less than 10 µM.

On to `O=S(=O)(c1ccc(Cl)cc1)N(Cc1ccc(-c2nnn[nH]2)c(F)c1)Cc1ccccn1`, for which the outcome in data set [1] was inactive. Moreover, the solubility in data set [3] was more than 100 µM.

With `N#Cc1ccc(S(=O)(=O)N(Cc2ccc(-c3nnn[nH]3)cc2)Cc2ccccn2)cc1`, the outcome in data set [1] was inactive. Besides, the solubility in data set [3] is more than 100 µM.

Regarding `O=C(NCc1cccc(Cl)c1)c1ccc(CN(Cc2ccccn2)S(=O)(=O)c2ccc(Cl)cc2)cc1`, the result in data set [1] was inactive. Further, the microsomal CLint was 583 µL/min/mg in data set [2] and 1190 µL/min/mg in data set [4]. Also, in data set [3], the solubility was less than 10 µM.

As to `N#Cc1ccc(S(=O)(=O)N(Cc2ccc(C(=O)NCC3CC3)cc2)Cc2ccccn2)cc1`, the outcome in data set [1] was inactive. In data set [3], this compound displayed a solubility of less than 10 µM.

With `O=C(O)c1ccc(CN(Cc2ccccc2)S(=O)(=O)c2ccc(Cl)cc2)cc1`, in data set [1], the result was inactive. The microsomal CLint in data set [2] is less than 10 µL/min/mg; in data set [4], 20 µL/min/mg.

Consider `CC(C)(C)c1nc(CCN(Cc2ccc(-c3nnn[nH]3)cc2)S(=O)(=O)c2ccc(Cl)cc2)no1`, for which the outcome in data set [1] was inactive. Further, the solubility in data set [3] was more than 100 µM.

Turning to `O=S(=O)(c1ccc(Cl)cc1)N(Cc1ccc(-c2nnn[nH]2)c(F)c1)Cc1ccccc1F`, the result in data set [1] was inactive. In addition, the microsomal CLint was less than 10 µL/min/mg in data set [2] and 71 µL/min/mg in data set [4]. This compound gave a solubility in data set [3] of more than 100 µM.

`COc1ccc(S(=O)(=O)N(Cc2ccccc2)Cc2ccc(C(=O)NCC3CC3)cc2)cc1`: the outcome in data set [1] was inactive. This compound also showed a solubility in data set [3] of less than 10 µM.

Take `COc1ccc(S(=O)(=O)N(Cc2ccccc2)Cc2ccc(C(=O)O)cc2)cc1`: the outcome in data set [1] was inactive.

For the compound `O=S(=O)(c1ccc(Cl)cc1)N(Cc1ccc(-c2nnn[nH]2)cc1)Cc1ccccn1`, the result in data set [1] was inactive. The microsomal CLint in data set [2] is less than 10 µL/min/mg; in data set [4], 25 µL/min/mg. In addition, the solubility in data set [3] was more than 100 µM.

As for `O=C(NCC1CC1)c1ccc(CN(Cc2ccccc2)S(=O)(=O)c2ccc(OC(F)(F)F)cc2)cc1`, in data set [1], the result was inactive. In data set [3], the solubility is less than 10 µM.

For the compound `O=S(=O)(c1ccc(Cl)cc1)N(Cc1ccc(-c2nnn[nH]2)cc1)Cc1cccc(Cl)c1`, the result in data set [1] was inactive. This compound also had a solubility in data set [3] of more than 100 µM.

As for `COc1ccc(CN(Cc2ccc(-c3nnn[nH]3)cc2)S(=O)(=O)c2ccc(Cl)cc2)cc1`, the outcome in data set [1] was inactive. Further, the solubility in data set [3] was more than 100 µM.

Consider `O=C(NCc1cccs1)c1ccc(CN(Cc2ccccc2)S(=O)(=O)c2ccc(Cl)cc2)cc1`, for which the outcome in data set [1] was inactive. This compound also came in with a solubility in data set [3] of less than 10 µM.

In the case of `O=C(NC1(c2ccccc2)CC1)c1ccc(CN(Cc2ccccc2)S(=O)(=O)c2ccc(Cl)cc2)cc1`, the result in data set [1] was inactive. The microsomal CLint in data set [2] was 211 µL/min/mg; in data set [4], 507 µL/min/mg. The compound also showed a solubility in data set [3] of less than 10 µM.

With `O=S(=O)(c1ccc(Cl)cc1)N(Cc1ccc(F)cc1)Cc1ccc(-c2nnn[nH]2)cc1`, the result in data set [1] was inactive. In data set [3], this compound had a solubility of more than 100 µM.

For `O=C(NCc1cccc(Cl)c1)c1ccc(CN(Cc2ccccc2)S(=O)(=O)c2ccc(Cl)cc2)cc1`, the result in data set [1] was inactive. This compound came in with a solubility in data set [3] of less than 10 µM.

By microsomal CLint is commonly meant the capacity of the preparation to metabolise the compound, expressed as a volume cleared per time. A high value points to rapid turnover. In general, solubility refers to the dissolved amount per volume that the medium holds. Low readings indicate little dissolved substance, high ones much dissolved substance.
